Experimental data: PubChem BioAssay AID871 (The Scripps Research Institute Molecular Screening Center, 2007)
Among all 190,000 compounds or so, about 1,800 (0.95%) were called active.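 How the source made its calls: active means activation above the screen-wide mean of compound activation plus 3 SD (cut at about 130% in these data); inactive means the rest.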 Many of the other results were omitted from the sample, so actives are more common in it than they were.

Test: enhancers of STAT3 transcriptional signaling – U3A cells, luciferase, luminescence, MLSCN library, primary screen (AID 871);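 further: 0% = background luminescence of wells with medium and substrate only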
Settings: IL-6 STAT3-luciferase reporter, at 5.6 µM, hits give high values, 100% = signal with IL-6 EC80 alone
Summary of the method: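 Material: human U3A cells carrying STAT3-luciferase construct. Measured by: reporter luminescence signal. Timing: compound 1 h, then IL-6 6 h at 37 °C.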

Activation (% of control), inactive:
CCOC(=O)c1[nH]c2ccc(OC)cc2c1NC(=O)CCN1CCN(Cc2ccccc2)CC1 104%
COc1cccc(-n2cc3c(c2-c2ccccc2)c(=O)n(C)c(=O)n3C)c1 110%
Cc1ccc(S(=O)(=O)C(C#N)c2nc3ccccc3nc2N2CCCC2)cc1C (configuration not stated) 92.7%
CCN1CCC(=NNC(=O)c2ccc(C)c([N+](=O)[O-])c2)CC1 107%
O=C(COc1ccccc1Cl)Nc1ccc(C(=O)c2ccc(C(=O)O)cc2)cc1 85.3%
CCCS(=O)(=O)N1CCC(CCOc2ccccc2)(C(=O)OCC)CC1 95.8%
COC(=O)CC(=O)N1CCN(c2ccc(Cl)c(Cl)c2)CC1 87.7%
CSc1ncnc2sc(C)c(C)c12 91.1%
CCCCCCCC1(C)NC(=O)N(CC(=O)Nc2cc(C)on2)C1=O (configuration not stated) 93.7%
Cc1cc(C)cc(OCC(=O)NCc2cc(C)nc3ccccc23)c1 92.5%
CCOC(=O)N1CCN(CCC(=O)Nc2cc(OC)ccc2OC)CC1 111%
CCCCCCC(=O)Nc1nc(C)c(-c2csc(Nc3cccc(OC)c3)n2)s1 99.6%
COC(=O)/C(C#N)=C/c1occc1C 94.2%
COc1ccc(-n2c(=S)[nH]c3sc4c(c3c2=O)CCc2ccccc2-4)cc1 112%
Cc1cc(C2=NNC(=Nc3ccc(S(=O)(=O)N4CCOCC4)cc3)SC2)c(C)n1CC1CCCO1 (configuration not stated) 102%
O=C(CCc1ccc(S(=O)(=O)N2CCOCC2)cc1)Nc1ccc2ccccc2c1 104%
CCn1c(NC(=O)c2nn(C)cc2Br)nc2ccccc21 96.8%
CN(C)S(=O)(=O)c1cc(NC(=O)CN2C(=O)NC3(CCCc4ccccc43)C2=O)ccc1Cl (configuration not stated) 105%
CCCCCCC(=O)Nc1nc(C)c(-c2csc(Nc3cc(Cl)ccc3OC)n2)s1 105%
CCOC(=O)CC(=O)CSc1nc(-c2ccccc2)cc(-c2ccc(Cl)cc2)c1C#N 98.1%
O=C(O)/C(=C/c1cccnc1)NC(=O)c1ccccc1 107%
CN1C(=O)/C(=N/OC(=O)c2ccccc2Br)c2ccccc21 100%
CCC(C)C(=O)Nc1cc([N+](=O)[O-])ccc1Cl (configuration not stated) 103%
CN(C)C(=O)c1ccc2c(c1)C1C3CCC(C3)C1C(c1ccccc1)N2 (configuration not stated) 91.5%
O=C(Cc1ccccc1Cl)N1CCN(c2ccccn2)CC1 100%
CC(=O)NCCC(=O)Nc1cc(S(=O)(=O)N2CCOCC2)ccc1N1CCOCC1 105%
CCOC(=O)C1C(c2ccc(Cl)cc2)NC(=S)NC1(O)C(F)(F)F (configuration not stated) 98.2%
O=C(c1ccccc1)N1CCN(c2ccc([N+](=O)[O-])c(NCc3ccco3)c2)CC1 107%
CCNC(=O)COC(=O)CCNC(=O)c1cccc(C)c1 102%
CCOP(=O)(OCC)C(Nc1cccc(C)c1)c1ccc(F)cc1 (configuration not stated) 95.7%
O=C(C1=C(O)C(=O)N(Cc2ccccc2)C1c1ccco1)c1ccco1 (configuration not stated) 101%
O=C(NCc1cccs1)C1CCN(S(=O)(=O)c2ccc(Cl)cc2)CC1 104%
CCOc1ccc(-n2c(O)c(/C=N/c3ccnn3Cc3ccncc3)c3ccccc3c2=O)cc1 105%
CC(C)C(=O)Nc1cccc(NC(=O)c2ccc([N+](=O)[O-])cc2Cl)c1 106%
O=C(/C=C/c1ccccc1)Nc1nnc(SCC(=O)c2ccc3ccccc3c2)s1 104%
S=C(NCCc1ccccc1)N1CCn2cccc2C1c1ccncc1 (configuration not stated) 103%
O=C(/C=C/c1ccc(F)cc1)NCCNC(=O)/C=C/c1ccc(F)cc1 95%
CCN(CC)P(=O)(Nc1ccc(SC(F)F)cc1)c1ccc(N(C)C)cc1NC(=O)c1ccco1 (configuration not stated) 131%
Cc1ccnc(NC(=O)Cn2ccc([N+](=O)[O-])n2)c1 96.1%
CN(NC(=O)c1ccccc1F)c1nc(C(F)(F)F)nc2ccccc12 115%
CC(=O)c1ccc(NC(=O)C(C)N(C)CC(=O)Nc2ccccc2Cl)cc1 (configuration not stated) 96.3%
COc1ccc([N+](=O)[O-])cc1NC(=O)C(C)OC(=O)C1c2ccccc2Oc2ccccc21 (configuration not stated) 106%
CCOc1ccc(N=Cc2c(O)n(-c3cccc(C)n3)c(=O)c3ccccc23)cc1 78.3%
Cc1cccc(/C=N/NC(=O)CNc2cccc3ccccc23)n1 114%
O=C(CCn1c(=S)[nH]c2ccccc2c1=O)NCCCN1CCCC1=O 98.6%
O=C(N/N=C/c1ccccn1)c1ccc(S(=O)(=O)N2CCCCCC2)cc1 104%
c1ccc(-c2nnc(SCc3nc4ccccc4[nH]3)o2)cc1 109%
COc1ccc(CC(=O)N[C@@H](CCSC)c2nc3ccccc3[nH]2)cc1 96.5%
CCc1ccc2ncc(C(=O)c3ccccc3)c(N3CCOCC3)c2c1 110%
COCC(=O)N=Nc1c(O)[nH]c2ccccc12 92.2%

Activation (% of control), active:
Cn1cccc1C(=O)Nc1nccs1 140%
COc1ccccc1C1C2=C(COC2=O)Nc2cc3c(cc21)OCO3 (configuration not stated) 144%
COc1ccc(C2c3[nH]c4ccccc4c3CCN2CCCn2cccn2)cc1C (configuration not stated) 148%
COc1ccccc1N1CCN(C(=O)c2cc3c(-c4ccc(Cl)cc4)nn(C)c3s2)CC1 146%
Cc1ccc(C2C(C#N)C(C#N)N3CCCN23)cc1 (configuration not stated) 141%
COc1ccc(-c2c3c(=O)n(C)c(=O)n(C)c3cn2-c2cccc(OC)c2)cc1 154%
N#Cc1ccccc1NC(=O)COc1c(Br)cc(Br)c2cccnc12 151%
COc1cc(NS(=O)(=O)c2ccc(N/C=C(\C=O)c3nc4cc(Cl)ccc4o3)cc2)nc(OC)n1 159%
O=C(C1CCN(S(=O)(=O)Cc2ccccc2)CC1)N1CCCc2ccccc21 136%
O=C(Nc1ccc2cn[nH]c2c1)c1ccc(S(=O)(=O)N2CCOCC2)cc1 135%
Cc1ccc(N=Nc2c(C)[nH]n(-c3ccccc3)c2=O)cc1 147%
O=C(Cc1c[nH]c2ccccc12)OCCOC(=O)Cc1c[nH]c2ccccc12 136%
